Test results from ChEMBL document CHEMBL1136005 (J Med Chem, 2002).

Legend:
[1] = Plasma concentration was determined after 1 hr at a dose 30 mg/kg administered orally to rat-15; format: ADME, organism-based; set-up: dose 30 mg/kg, route oral; conditions: po
Outline: (§1)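 Sprague-Dawley rats, n=2 per compound, dosed orally at 30 mg/kg. Plasma drug concentration measured 1 and 8 h after dosing.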

[2] = Plasma concentration was determined after 1 hr at a dose 30 mg/kg administered orally to rat-16; format: ADME, organism-based; set-up: dose 30 mg/kg, route oral; conditions: po; outline: as §1
[3] = Plasma concentration was determined after 8 hr at a dose 30 mg/kg administered orally to rat-16; format: ADME, organism-based; set-up: dose 30 mg/kg, route oral; conditions: po; outline: as §1
[4] = pharmacokinetic parameter was evaluated after oral administration of 30 mg/kg to rat; format: ADME, organism-based; set-up: dose 30 mg/kg, route oral; conditions: in vivo
Outline: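 Sprague-Dawley rats, n=3, dosed orally at 30 mg/kg. Plasma drug concentrations were followed to derive Tmax (h), Cmax (µg/mL), T1/2 (h) and AUC0-∞ (µg h/mL).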

[5] = Lipophilicity was reported; format: physicochemical; conditions: octanol/water
[6] = target: Platelet-derived growth factor receptor (Homo sapiens, UniProt P09619+P16234); assay: Concentration required for 50% inhibition against autophosphorylation of Platelet-derived growth factor receptor beta in intact cells using a two site ELISA; format: cell-based
[7] = Plasma concentration was determined after 8 hr at a dose 30 mg/kg administered orally to rat-15; format: ADME, organism-based; set-up: dose 30 mg/kg, route oral; conditions: po; outline: as §1
[8] = Plasma concentration was determined after 1 hr at a dose 30 mg/kg administered orally to rat-7; format: ADME, organism-based; set-up: dose 30 mg/kg, route oral; conditions: po; outline: as §1
[9] = Plasma concentration was determined after 8 hr at a dose 30 mg/kg administered orally to rat-7; format: ADME, organism-based; set-up: dose 30 mg/kg, route oral; conditions: po; outline: as §1
[10] = Plasma concentration was determined after 8 hr at a dose 30 mg/kg administered orally to rat-8; format: ADME, organism-based; set-up: dose 30 mg/kg, route oral; conditions: po; outline: as §1
[11] = Plasma concentration was determined after 1 hr at a dose 30 mg/kg administered orally to rat-8; format: ADME, organism-based; set-up: dose 30 mg/kg, route oral; conditions: po; outline: as §1

## COc1cc2ncnc(N3CCN(C(=S)NCc4ccco4)CC3)c2cc1OC
[1]
  concentration at 1 h: 3000 ng/mL
[2]
  concentration at 1 h: 3700 ng/mL
[3]
  concentration at 8 h: 1400 ng/mL
[4]
  AUC: 95800 ng·h/mL
  Cmax: 7200 ng/mL
  Tmax: 3.67 h
  half-life: 3.33 h
[5]
  logD: 2.75
[6]
  IC50: 330 nM
[7]
  concentration at 8 h: 1200 ng/mL

## COc1ccc(CNC(=S)N2CCN(c3ncnc4cc(OC)c(OC)cc34)CC2)cc1
[8]
  concentration at 1 h: 2300 ng/mL
[9]
  concentration at 8 h: 400 ng/mL
[10]
  concentration at 8 h: 500 ng/mL
[6]
  IC50: 100 nM
[11]
  concentration at 1 h: 2500 ng/mL
